Here are results for eight compounds from ChEMBL document CHEMBL3044706, “Lignans and neolignans from Brassica fruticulosa: effects on seed germination and plant growth” (2003).

In assay [1] the test system is Allium cepa. Briefly: Stimulation of root elongation in Allium cepa (onion) at 10^-4 to 10^-9 M after 7 days relative to control. Type of assay: functional, organism-based. Summed up:
(§1)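 Seeds (cress 3 days, tomato 5 days, onion 7 days), 25 per 90 mm Petri dish on one Whatman No. 1 filter paper, with 5 mL test solution in 10 mM MES pH 6 (10^-4 M, diluted to 10^-9 M). Dishes were sealed and kept at 25 °C in the dark. Germination was scored daily, then root/shoot lengths were taken after freezing at -20 °C. Four replicates, expressed as % difference from control, with t-test.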

The subject of assay [2] is Solanum lycopersicum. Put plainly: Stimulation of shoot elongation in Solanum lycopersicum (tomato) at 10^-4 to 10^-9 M after 5 days relative to control. It counts as functional, organism-based. Summed up: as §1
Assay [3] relates to Solanum lycopersicum. Briefly: Effect on root elongation in Solanum lycopersicum (tomato) at 10^-4 to 10^-9 M after 5 days relative to control. Type of assay: functional, organism-based. The procedure, abridged:
as §1

Assay [4] has as its system Allium cepa. Briefly: Stimulation of shoot elongation in Allium cepa (onion) at 10^-4 to 10^-9 M after 7 days relative to control. Type of assay: functional, organism-based. The procedure, abridged: as §1
Assay [5] deals with Allium cepa. Put plainly: Inhibition of shoot elongation in Allium cepa (onion) at 10^-4 to 10^-9 M after 7 days relative to control. Type of assay: functional, organism-based. Summed up:
as §1

The subject of assay [6] is Lactuca sativa. Briefly: Stimulation of shoot elongation in Lactuca sativa (lettuce) at 10^-4 to 10^-9 M after 5 days relative to control. It counts as functional, organism-based. Summed up:
(§2)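 Lettuce seeds, 25 per 50 mm Petri dish on one Whatman No. 1 filter paper, with 2.5 mL test solution in 10 mM MES pH 6 (10^-4 M, diluted to 10^-9 M). Dishes were Parafilm-sealed and kept at 25 °C in the dark. Germination was scored daily for 5 days, then root/shoot lengths were measured on plants frozen at -20 °C. Four replicates, expressed as % difference from parallel control, with Student's t-test.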

Assay [7] deals with Solanum lycopersicum. Put plainly: Effect on seed germination in Solanum lycopersicum (tomato) at 10^-4 to 10^-9 M after 5 days relative to control. Type of assay: functional, organism-based. The procedure, abridged:
as §1

The subject of assay [8] is Lactuca sativa. Put plainly: Effect on root elongation in Lactuca sativa (lettuce) at 10^-4 to 10^-9 M after 5 days relative to control. It counts as functional, organism-based. Summed up: as §2
In assay [9] the test system is Lactuca sativa. Put plainly: Inhibition of shoot elongation in Lactuca sativa (lettuce) at 10^-4 to 10^-9 M after 5 days relative to control. Type of assay: functional, organism-based. The procedure, abridged: as §2
The test system of assay [10] is Solanum lycopersicum. Briefly: Inhibition of shoot elongation in Solanum lycopersicum (tomato) at 10^-4 to 10^-9 M after 5 days relative to control. It counts as functional, organism-based. Summed up: as §1
For assay [11], the system named is Allium cepa. Put plainly: Effect on seed germination in Allium cepa (onion) at 10^-4 to 10^-9 M after 7 days relative to control. It counts as functional, organism-based. Summed up: as §1
Assay [12] deals with Lactuca sativa. Briefly: Inhibition of seed germination in Lactuca sativa (lettuce) at 10^-4 to 10^-9 M after 5 days relative to control. It counts as functional. Summed up:
as §2

Structures are written as SMILES. Activity calls are given as the source filed them. The calls are words filed in the database; no cut-off is given here.

For the compound `COc1cc([C@@H](O)[C@@H](CO)Oc2c(OC)cc(/C=C/CO)cc2OC)ccc1O`, the result in the assay on Allium cepa [1], in the assay on Solanum lycopersicum [2], in the assay on Allium cepa [4] and with Lactuca sativa [6] was Active. Further, the outcome in the assay with Solanum lycopersicum [3], with Solanum lycopersicum [7], in the assay with Lactuca sativa [8] and with Allium cepa [11] was inactive. The inhibition result in the assay on Allium cepa [5], in the assay with Lactuca sativa [9] and with Solanum lycopersicum [10] was “Active” each time.
For the compound `COc1cc(/C=C/C(=O)O)ccc1Oc1ccc(/C=C/C(=O)O)cc1OC`, the outcome in the assay with Allium cepa [1], in the assay with Solanum lycopersicum [2], in the assay with Allium cepa [4] and in the assay with Lactuca sativa [6] was Active. Further, the result with Solanum lycopersicum [3], with Solanum lycopersicum [7], with Lactuca sativa [8] and with Allium cepa [11] was inactive. The inhibition result in the assay with Allium cepa [5], with Lactuca sativa [9] and with Solanum lycopersicum [10] was “Active” throughout.
In the case of `CCC(CC)Nc1c([N+](=O)[O-])cc(C)c(C)c1[N+](=O)[O-]`, the inhibition entry in the assay on Lactuca sativa [12] is “Active”. Besides, in the assay on Lactuca sativa [6], the result was Active. In addition, the outcome with Lactuca sativa [8] was inactive.
On to `COc1cc([C@H](O)[C@@H](CO)Oc2c(OC)cc([C@@H]3Oc4c(OC)cc(/C=C/CO)cc4[C@H]3CO)cc2OC)ccc1O`, for which the result with Allium cepa [1], with Solanum lycopersicum [2], with Allium cepa [4] and with Lactuca sativa [6] was Active. The inhibition result with Lactuca sativa [12], in the assay with Allium cepa [5], in the assay on Lactuca sativa [9] and in the assay on Solanum lycopersicum [10] was “Active” each time. In addition, the result with Solanum lycopersicum [3], in the assay on Solanum lycopersicum [7], with Lactuca sativa [8] and with Allium cepa [11] was inactive.
Take `O=C(O)CNCP(=O)(O)O`: in the assay on Lactuca sativa [12], the inhibition result is “Active”. For the same compound, the outcome in the assay with Lactuca sativa [6] was Active. The result in the assay on Lactuca sativa [8] was inactive.
`COc1cc([C@H](O)[C@H](CO)Oc2c(OC)cc([C@@H]3OC[C@@H]4[C@H]3CO[C@H]4c3cc(OC)c(O[C@@H](CO)[C@@H](O)c4ccc(O)c(OC)c4)c(OC)c3)cc2OC)ccc1O`: the outcome in the assay with Allium cepa [1], in the assay on Solanum lycopersicum [2], with Allium cepa [4] and in the assay with Lactuca sativa [6] was Active. The inhibition entry in the assay on Lactuca sativa [12], with Allium cepa [5], in the assay with Lactuca sativa [9] and in the assay with Solanum lycopersicum [10] was “Active” each time. In addition, the outcome in the assay on Solanum lycopersicum [3], in the assay with Solanum lycopersicum [7], in the assay on Lactuca sativa [8] and with Allium cepa [11] was inactive.
Consider `COc1cc([C@@H](O)[C@H]2CO[C@H](c3ccc(O)c(OC)c3)[C@H]2CO)ccc1O`, for which the result with Allium cepa [1], in the assay on Solanum lycopersicum [2], with Allium cepa [4] and in the assay on Lactuca sativa [6] was Active. Moreover, the result with Solanum lycopersicum [3], with Solanum lycopersicum [7], in the assay with Lactuca sativa [8] and in the assay on Allium cepa [11] was inactive. In addition, the inhibition result in the assay on Allium cepa [5], in the assay on Lactuca sativa [9] and in the assay on Solanum lycopersicum [10] was “Active” throughout.
For the compound `COc1cc([C@@H]2OC[C@H]3[C@@H]2CO[C@H]3c2ccc(O)c(OC)c2)ccc1O`, the outcome in the assay with Allium cepa [1], in the assay with Solanum lycopersicum [2], with Allium cepa [4] and in the assay on Lactuca sativa [6] was Active. Moreover, the result in the assay with Solanum lycopersicum [3], in the assay with Solanum lycopersicum [7], in the assay with Lactuca sativa [8] and in the assay with Allium cepa [11] was inactive. The inhibition result in the assay on Allium cepa [5], with Lactuca sativa [9] and in the assay on Solanum lycopersicum [10] was “Active” in each case.
